The values below come from article PMC2119941 (The Journal of Cell Biology, 1994).

The target of assay [1] is T1, alpha 5 beta 1 integrin (Homo sapiens, UniProt P05556+P08648). In kind it is binding. The conditions noted are these: unrelated cyclic control peptide.
Assay [2] addresses alpha 5 beta 1 integrin (UniProt G3HZ55+P08648). The assay can be described thus: Cell attachment assay: B2/a27 cells on fibronectin. It is filed as cell-based, human.
Assay [3] concerns the target T1, alpha 5 beta 1 integrin. It is filed as binding. Conditions: control peptide; not shown.
For assay [4], the target named is T1, alpha 5 beta 1 integrin. It is filed as binding.
Assay [5] has as its target alpha IIb beta 3 integrin (Homo sapiens, UniProt P05106+P08514). The assay is described as follows: Binding to wells coated with alpha IIb beta 3 integrin.
In assay [6] the target is alpha v beta 3 integrin (Homo sapiens, UniProt P05106+P06756). It is filed as binding. The method, boiled down: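 Human placental αvβ3 (octyl glucoside extract with 1 mM MnCl2 and 1 mM CaCl2) coated in microtiter wells. Phage incubated 1 h at room temperature, then washed five times. Bound phage infected K91kan bacteria for 10 min at 37°C, then grown in Terrific broth with tetracycline and kanamycin (30 min at 37°C, then overnight at room temperature with shaking). Bacterial growth read as A600.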

No end group written: not given here.

T1 sequence (P08648 42-894 limits assumed): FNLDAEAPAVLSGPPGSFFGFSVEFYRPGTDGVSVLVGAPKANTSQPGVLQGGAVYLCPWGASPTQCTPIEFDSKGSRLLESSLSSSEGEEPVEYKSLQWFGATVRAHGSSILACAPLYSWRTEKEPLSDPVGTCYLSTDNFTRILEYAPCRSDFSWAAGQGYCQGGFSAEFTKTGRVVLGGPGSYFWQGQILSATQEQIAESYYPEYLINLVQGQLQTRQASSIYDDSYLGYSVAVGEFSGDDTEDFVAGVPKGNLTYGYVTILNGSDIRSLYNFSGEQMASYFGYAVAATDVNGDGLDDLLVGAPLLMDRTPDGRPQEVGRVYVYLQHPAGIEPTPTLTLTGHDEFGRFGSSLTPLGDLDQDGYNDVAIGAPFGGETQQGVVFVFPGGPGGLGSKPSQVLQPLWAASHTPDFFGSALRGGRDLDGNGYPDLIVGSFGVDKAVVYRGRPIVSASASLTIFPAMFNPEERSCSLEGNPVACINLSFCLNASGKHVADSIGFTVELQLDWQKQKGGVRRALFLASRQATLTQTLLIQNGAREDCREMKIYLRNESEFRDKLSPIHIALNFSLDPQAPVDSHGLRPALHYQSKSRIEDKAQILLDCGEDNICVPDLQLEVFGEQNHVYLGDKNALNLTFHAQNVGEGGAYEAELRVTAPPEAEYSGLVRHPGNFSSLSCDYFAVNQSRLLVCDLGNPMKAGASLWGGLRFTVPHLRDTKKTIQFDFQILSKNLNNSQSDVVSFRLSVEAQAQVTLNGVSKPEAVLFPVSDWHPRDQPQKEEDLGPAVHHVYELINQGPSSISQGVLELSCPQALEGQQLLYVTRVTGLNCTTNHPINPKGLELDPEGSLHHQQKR
T1 sequence (P08648 895-1049 limits assumed): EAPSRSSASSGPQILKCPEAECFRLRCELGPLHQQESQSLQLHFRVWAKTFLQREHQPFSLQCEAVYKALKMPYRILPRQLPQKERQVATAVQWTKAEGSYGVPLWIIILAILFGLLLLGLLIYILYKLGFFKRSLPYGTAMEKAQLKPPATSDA
T1 sequence (P05556 21-798): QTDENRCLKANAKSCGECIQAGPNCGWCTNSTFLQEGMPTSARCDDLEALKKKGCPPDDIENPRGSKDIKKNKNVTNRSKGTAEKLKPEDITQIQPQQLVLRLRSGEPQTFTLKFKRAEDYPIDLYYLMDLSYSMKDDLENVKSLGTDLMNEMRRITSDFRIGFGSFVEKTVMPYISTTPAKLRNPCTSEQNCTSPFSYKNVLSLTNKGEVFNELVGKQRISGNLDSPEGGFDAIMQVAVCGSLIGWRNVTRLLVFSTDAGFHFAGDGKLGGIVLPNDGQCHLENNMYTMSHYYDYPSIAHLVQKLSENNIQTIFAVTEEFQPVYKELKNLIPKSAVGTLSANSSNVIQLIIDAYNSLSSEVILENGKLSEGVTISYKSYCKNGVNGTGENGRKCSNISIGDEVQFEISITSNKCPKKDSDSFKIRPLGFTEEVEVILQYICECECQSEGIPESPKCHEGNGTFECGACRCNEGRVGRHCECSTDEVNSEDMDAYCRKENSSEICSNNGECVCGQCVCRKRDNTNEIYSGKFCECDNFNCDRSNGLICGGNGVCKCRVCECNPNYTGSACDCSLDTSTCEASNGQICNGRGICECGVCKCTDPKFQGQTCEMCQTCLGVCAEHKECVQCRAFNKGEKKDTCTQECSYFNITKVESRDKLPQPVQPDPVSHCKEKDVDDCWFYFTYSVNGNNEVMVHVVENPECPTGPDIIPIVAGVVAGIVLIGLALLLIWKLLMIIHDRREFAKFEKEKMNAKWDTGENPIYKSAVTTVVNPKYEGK
Chain of alpha 5 beta 1 integrin (UniProt G3HZ55+P08648) (P08648 42-894 limits assumed): as the sequence (P08648 42-894 limits assumed) above
Chain of alpha 5 beta 1 integrin (UniProt G3HZ55+P08648) (P08648 895-1049 limits assumed): as the sequence (P08648 895-1049 limits assumed) above
Chain of alpha 5 beta 1 integrin (UniProt G3HZ55+P08648) (G3HZ55 21-798): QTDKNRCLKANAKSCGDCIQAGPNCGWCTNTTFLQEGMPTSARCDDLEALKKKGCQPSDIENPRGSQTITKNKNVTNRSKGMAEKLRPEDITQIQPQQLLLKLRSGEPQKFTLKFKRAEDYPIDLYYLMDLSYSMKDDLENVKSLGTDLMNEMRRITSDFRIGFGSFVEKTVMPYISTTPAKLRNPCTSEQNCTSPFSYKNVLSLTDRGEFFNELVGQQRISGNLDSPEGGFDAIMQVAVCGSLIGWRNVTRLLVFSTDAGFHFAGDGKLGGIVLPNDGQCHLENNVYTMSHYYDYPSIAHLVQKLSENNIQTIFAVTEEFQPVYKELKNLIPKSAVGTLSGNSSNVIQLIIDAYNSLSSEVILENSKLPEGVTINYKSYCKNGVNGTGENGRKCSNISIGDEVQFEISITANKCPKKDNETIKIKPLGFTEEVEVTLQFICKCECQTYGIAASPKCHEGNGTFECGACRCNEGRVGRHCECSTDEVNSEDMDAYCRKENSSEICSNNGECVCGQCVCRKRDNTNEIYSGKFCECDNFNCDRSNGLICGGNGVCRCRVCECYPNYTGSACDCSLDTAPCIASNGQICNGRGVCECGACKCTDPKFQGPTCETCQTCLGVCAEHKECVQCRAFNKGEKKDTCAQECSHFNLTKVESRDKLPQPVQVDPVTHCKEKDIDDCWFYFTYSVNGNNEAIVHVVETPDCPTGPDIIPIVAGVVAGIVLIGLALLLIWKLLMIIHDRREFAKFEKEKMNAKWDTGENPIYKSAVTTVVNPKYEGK
Chain of alpha IIb beta 3 integrin (P08514 32-887 limits assumed): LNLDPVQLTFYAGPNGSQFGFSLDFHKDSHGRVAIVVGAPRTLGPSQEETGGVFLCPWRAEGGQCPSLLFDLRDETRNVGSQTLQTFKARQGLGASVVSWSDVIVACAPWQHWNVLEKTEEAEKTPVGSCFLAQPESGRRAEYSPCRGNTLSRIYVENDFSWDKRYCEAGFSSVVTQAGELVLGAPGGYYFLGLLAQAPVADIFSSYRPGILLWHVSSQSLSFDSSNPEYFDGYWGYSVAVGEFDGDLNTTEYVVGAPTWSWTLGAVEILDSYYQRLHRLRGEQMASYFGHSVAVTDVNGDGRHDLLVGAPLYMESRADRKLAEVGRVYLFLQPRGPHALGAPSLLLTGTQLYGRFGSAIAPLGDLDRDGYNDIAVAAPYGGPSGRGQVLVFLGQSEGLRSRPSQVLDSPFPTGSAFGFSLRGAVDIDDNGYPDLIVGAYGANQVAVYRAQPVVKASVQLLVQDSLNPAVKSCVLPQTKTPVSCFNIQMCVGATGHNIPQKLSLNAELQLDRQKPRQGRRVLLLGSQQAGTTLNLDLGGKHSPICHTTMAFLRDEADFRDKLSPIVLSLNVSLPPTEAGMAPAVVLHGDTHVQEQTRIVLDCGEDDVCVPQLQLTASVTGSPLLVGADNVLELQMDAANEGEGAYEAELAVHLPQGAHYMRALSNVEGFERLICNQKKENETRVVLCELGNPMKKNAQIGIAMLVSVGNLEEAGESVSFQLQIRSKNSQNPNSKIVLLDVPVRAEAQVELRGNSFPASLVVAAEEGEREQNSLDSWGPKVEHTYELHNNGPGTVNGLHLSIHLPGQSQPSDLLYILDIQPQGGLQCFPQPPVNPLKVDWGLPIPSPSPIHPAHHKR
Chain of alpha IIb beta 3 integrin (P05106 27-788): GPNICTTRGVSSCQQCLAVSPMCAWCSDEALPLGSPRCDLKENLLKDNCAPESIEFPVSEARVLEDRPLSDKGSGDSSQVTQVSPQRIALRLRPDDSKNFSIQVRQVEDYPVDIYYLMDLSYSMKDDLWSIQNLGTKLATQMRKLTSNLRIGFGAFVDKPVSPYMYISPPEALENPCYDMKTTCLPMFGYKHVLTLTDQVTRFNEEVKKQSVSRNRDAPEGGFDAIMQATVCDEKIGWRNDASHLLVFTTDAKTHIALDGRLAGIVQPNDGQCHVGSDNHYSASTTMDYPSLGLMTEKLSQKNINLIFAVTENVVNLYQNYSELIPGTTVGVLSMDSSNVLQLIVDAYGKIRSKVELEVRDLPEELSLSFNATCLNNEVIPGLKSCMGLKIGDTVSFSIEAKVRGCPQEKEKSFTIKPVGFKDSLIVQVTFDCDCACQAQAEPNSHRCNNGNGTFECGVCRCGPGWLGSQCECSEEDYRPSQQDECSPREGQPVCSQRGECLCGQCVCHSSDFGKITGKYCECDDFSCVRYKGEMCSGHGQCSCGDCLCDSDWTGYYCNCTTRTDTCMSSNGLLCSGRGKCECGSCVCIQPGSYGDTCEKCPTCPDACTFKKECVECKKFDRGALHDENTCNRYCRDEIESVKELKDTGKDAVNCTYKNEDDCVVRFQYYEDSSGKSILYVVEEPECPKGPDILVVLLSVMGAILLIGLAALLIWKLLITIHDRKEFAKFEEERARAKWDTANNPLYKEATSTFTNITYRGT

Turning to GA*CSPYFLRLC*GA (disulfide), the “Effect on binding of 125I-labeled fibronectin to alpha 5 beta 1” value in assay [1] is recorded as “no significant effect”.
Turning to “GACRRETAWACGA [GACRRETAWACGA not cyclized]”, the “Activity of peptide not cyclized by oxidation” value in assay [2] (relative to cyclic *CRRETAWAC*) was “reduced activity”.
Regarding GRGESP [reference compound], the “Effect on alpha 5 beta 1-mediated cell attachment to fibronectin” value in assay [2] (control peptide) was “no effect”. The “Effect on binding of RRETAWA-containing phage to alpha 5 beta 1” value in assay [3] is “no effect”.
With “RGAPRAW (disulfide (positions not given here))”, the “Binding of phage clone to microtiter wells coated with alpha 5 beta 1” value (“Binding of phage clone … with alpha 5 beta 1” below) in assay [4] is on record as “bound weakly”.
In the case of “RRETAWA (disulfide (positions not given here)) [RRETAWA-phage]”, the “Binding of phage clone … with alpha 5 beta 1” value in assay [4] is reported as “avidly”. In addition, the “Binding to the alpha IIb beta 3 integrin” value in assay [5] is given as “did not bind”. For the same substance, the “Binding of phage clone to microtiter wells coated with alpha v beta 3” value in assay [6] is recorded as “only weakly”.
In the case of “STSDVGG (disulfide (positions not given here))”, the “Binding of phage clone … with alpha 5 beta 1” value in assay [4] was “significantly over the background”.
For “TLVPSRS (disulfide (positions not given here))”, in assay [4], the “Binding of phage clone … with alpha 5 beta 1” value is “significantly over the background”.
For the substance “VFSIAHE (disulfide (positions not given here))”, the “Binding of phage clone … with alpha 5 beta 1” value in assay [4] was “significantly over the background”.
As for VRLNSLA (disulfide), in assay [4], the “Binding of phage clone … with alpha 5 beta 1” value was “significantly over the background”.
